Data on eight molecules can be found in PMC4159695 (Molecular Microbiology, 2014).

What is called Kd is a measure of binding affinity in units of concentration.

Bounds are passed on as bounds.

For assay [1], the system named is PAS domain of Mycobacterium tuberculosis Rv1364c. The settings on record: ref King‐Scott et al., 2011, cited from earlier work; for binding to PAS domain: in words.
Assay [2] concerns the target T1, N‐terminal PAS domain from XC_2579 (Tk 4, residues 1 to 165) (Xanthomonas campestris pv. campestris, UniProt Q8PA41).
T1 sequence (Q8PA41 14-178): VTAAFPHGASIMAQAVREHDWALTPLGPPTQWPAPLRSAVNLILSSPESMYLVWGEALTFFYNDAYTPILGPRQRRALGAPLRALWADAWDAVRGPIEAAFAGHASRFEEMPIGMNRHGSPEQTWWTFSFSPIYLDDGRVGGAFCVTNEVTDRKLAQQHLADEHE
Kind of assay: Isothermal titration calorimetry of DSF and structural analogues binding to Tk 4. The note with it: ITC; for △H: change in enthalpy upon binding; for △S (cal mol^−1 per degree): change in entropy upon binding. In short, it runs like this:
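His6-tagged XC_2579 PAS domain construct (Tk 4) expressed in E. coli BL21(DE3) with 0.25 mM IPTG at 37°C for 1 h. Purified by Ni2+ affinity; tag cleaved with HRV 3C protease. Heats corrected against buffer control; one-site fit for Kd, ΔH, ΔS. Repeated at least twice.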
In general terms: ITC needs no label: the signal is the heat of the interaction.

In assay [3] the target is T2, full‐length XC_2579 protein (RpfS) (Xanthomonas campestris pv. campestris, UniProt Q8PA41).
T2 sequence (Q8PA41 14-968): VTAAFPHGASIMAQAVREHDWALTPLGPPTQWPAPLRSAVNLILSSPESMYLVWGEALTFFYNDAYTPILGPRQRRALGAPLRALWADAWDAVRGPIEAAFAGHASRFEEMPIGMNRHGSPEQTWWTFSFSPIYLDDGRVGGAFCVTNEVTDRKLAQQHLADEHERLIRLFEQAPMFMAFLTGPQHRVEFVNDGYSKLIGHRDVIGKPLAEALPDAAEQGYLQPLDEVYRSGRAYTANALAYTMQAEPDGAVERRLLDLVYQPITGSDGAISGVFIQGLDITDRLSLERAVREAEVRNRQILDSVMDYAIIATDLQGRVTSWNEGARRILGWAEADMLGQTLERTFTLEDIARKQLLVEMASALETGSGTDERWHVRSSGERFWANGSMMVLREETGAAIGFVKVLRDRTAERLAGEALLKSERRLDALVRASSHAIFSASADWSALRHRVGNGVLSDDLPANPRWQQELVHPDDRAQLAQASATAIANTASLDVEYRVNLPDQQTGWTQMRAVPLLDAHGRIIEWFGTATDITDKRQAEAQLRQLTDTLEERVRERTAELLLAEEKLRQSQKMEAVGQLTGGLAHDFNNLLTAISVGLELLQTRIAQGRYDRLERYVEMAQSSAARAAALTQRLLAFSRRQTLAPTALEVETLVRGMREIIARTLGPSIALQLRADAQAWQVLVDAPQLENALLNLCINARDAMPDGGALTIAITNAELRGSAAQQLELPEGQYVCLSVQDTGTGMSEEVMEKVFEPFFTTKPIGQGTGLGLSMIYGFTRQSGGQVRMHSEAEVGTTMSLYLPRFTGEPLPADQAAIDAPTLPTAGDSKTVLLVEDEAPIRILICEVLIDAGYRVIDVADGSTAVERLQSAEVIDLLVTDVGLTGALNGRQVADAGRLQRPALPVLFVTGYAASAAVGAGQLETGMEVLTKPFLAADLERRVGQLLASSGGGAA
The assay can be described thus: Isothermal titration calorimetry of DSF binding to full-length XC_2579.

In assay [4] the target is T3, Tk 1 (XC_2579 N‐terminal amino acid residues 1 to 360) (Xanthomonas campestris pv. campestris, UniProt Q8PA41).
T3 sequence (Q8PA41 14-373): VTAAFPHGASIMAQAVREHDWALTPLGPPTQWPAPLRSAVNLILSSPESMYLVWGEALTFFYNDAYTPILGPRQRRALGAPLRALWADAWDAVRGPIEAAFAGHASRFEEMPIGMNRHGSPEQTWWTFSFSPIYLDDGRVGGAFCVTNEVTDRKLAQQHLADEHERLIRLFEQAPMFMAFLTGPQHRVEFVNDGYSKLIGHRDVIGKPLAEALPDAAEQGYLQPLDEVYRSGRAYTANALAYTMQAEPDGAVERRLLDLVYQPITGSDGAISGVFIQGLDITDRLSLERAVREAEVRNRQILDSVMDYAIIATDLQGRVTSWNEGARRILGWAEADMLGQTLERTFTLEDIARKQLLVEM
The assay can be described thus: Isothermal titration calorimetry of DSF binding to truncation Tk 1. The settings on record: ITC, Tk 1, in words.

Assay [5] relates to Tk2 (XC_2579 amino acid residues 530–955). Kind of assay: Isothermal titration calorimetry of DSF binding to truncation Tk 2. The settings on record: ITC, Tk2, in words. Details: species or system Xanthomonas campestris pv. campestris.
In assay [6] the target is T4, Tk 3 (XC_2579 amino residues 1 to 240) (Xanthomonas campestris pv. campestris, UniProt Q8PA41).
T4 sequence (Q8PA41 14-253): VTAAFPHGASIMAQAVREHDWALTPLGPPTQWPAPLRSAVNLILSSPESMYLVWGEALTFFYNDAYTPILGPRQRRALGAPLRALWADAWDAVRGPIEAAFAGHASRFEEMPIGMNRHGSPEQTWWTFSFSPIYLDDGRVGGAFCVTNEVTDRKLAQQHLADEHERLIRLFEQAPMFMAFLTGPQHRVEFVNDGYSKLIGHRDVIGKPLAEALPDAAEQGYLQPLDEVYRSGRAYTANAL
Kind of assay: Isothermal titration calorimetry of DSF binding to truncation Tk 3. The note with it: ITC, Tk 3, in words.

The subject of assay [7] is XC_0107 gfp fusion. Kind of assay: XC_0107 gfp reporter fusion expression induced by DSF. The note with it: rpfFC strain carrying reporter; 50 μM synthetic DSF, 14 h. The assay is classed as cell-based, Xanthomonas campestris. A general note: DSF heats the sample and reads unfolding from a dye or from intrinsic fluorescence.
[8] abbreviates: Kd (M), Tk 4, higher concentrations of analogues used to estimate Kd.

As to `CCCCCC/C=C\CCCCCCCC(=O)O` [Palmitoleic acid], in assay [1], the “binding to PAS domain” value was “bind”.
As for `CCCCCCCCCCCCCCCC(=O)O` [palmitic acid], the “affinity relative to palmitoleic acid (times lower)” value in assay [1] is on record as 100 times.
As to `CCCCCCCCCCCC(=O)O` [Dodecanoic acid], the Kd is 0.0149 M in assay [2] (setting [8]) and more than 0.001 M in assay [2] (Kd, Tk 4).
In the case of `CCCCCCCC/C=C\CCCCCCCC(=O)O` [oleic acid], the “binding to PAS domain” value in assay [1] was “bind”.
In assay [3], `CC(C)CCCCCCC/C=C\C(=O)O` [DSF, cis‐11‐methyl‐2‐dodecenoic acid] showed a Kd of 1.4 µM. Also, the DSF binding result is on record as “bound DSF with high affinity” in assay [4]; “no binding was detected” in assay [5]; “High affinity DSF binding” in assay [6]; “High affinity DSF binding” in assay [2] (Tk 4, in words). Also, in assay [2] (Tk 4), the “△H” value is -1.60 kcal/mol. Moreover, the “△S (cal mol^−1 per degree)” value in assay [2] (Tk 4) is recorded as 59.73 cal mol^−1 per degree. The “expression of GFP (XC_0107 gfp reporter)” value in assay [7] is “activated”.
Consider `CC(C)CCCCCCCCCC(=O)O` [11‐methyl‐dodecanoic acid], for which the Kd in assay [2] (setting [8]) was 0.0069 M; in assay [2] (Kd, Tk 4), more than 0.001 M.
Take `CC(C)CCCCCCC/C=C/C(=O)O` [trans‐11‐methyl‐2‐dodecenoic acid]: the Kd was 0.00113 M in assay [2] (setting [8]) and more than 0.001 M in assay [2] (Kd, Tk 4).
`CCCCCCCCC/C=C\C(=O)O` [cis‐2‐dodecenoic acid (BDSF), cis‐2‐dodecenoic acid]: in assay [2] (Tk 4), the “△H” value is -1.21 kcal/mol and the “△S (cal mol^−1 per degree)” value is 58.05 cal mol^−1 per degree. Further, the Kd in assay [2] (setting [8]) is 7.1e-06 M. This molecule yielded a Kd in assay [2] (Kd, Tk 4, PBS buffer at 25°C) of 7e-06 M.
